Assay results from ChEMBL document CHEMBL1817572, “New, potent, selective, and short-acting peptidic V1a receptor agonists” (J Med Chem, 2011).
Bridge positions count the residues as written; N and C are the ends. Square brackets hold non-standard residues; d marks the D form. Peptide text beside a SMILES is read from it. * marks the point of attachment. Orn(iPr) = CC(C)NCCC[C@H](N)C(=O)O; Orn = NCCC[C@H](N)C(=O)O; Dab = NCC[C@H](N)C(=O)O; NHiBu = CC(C)CN*

Columns and labels:
Vasopressin V1a receptor [1] = molecular target: Vasopressin V1a receptor (Homo sapiens, UniProt P37288); experiment: Agonist activity at recombinant human vasopressin V1a receptor expressed in HEK293 cells by luciferase reporter gene assay; type: functional, cell-based; conditions: read-out: EC50
Chain of Vasopressin V1a receptor (Homo sapiens, UniProt P37288) (P37288 whole entry): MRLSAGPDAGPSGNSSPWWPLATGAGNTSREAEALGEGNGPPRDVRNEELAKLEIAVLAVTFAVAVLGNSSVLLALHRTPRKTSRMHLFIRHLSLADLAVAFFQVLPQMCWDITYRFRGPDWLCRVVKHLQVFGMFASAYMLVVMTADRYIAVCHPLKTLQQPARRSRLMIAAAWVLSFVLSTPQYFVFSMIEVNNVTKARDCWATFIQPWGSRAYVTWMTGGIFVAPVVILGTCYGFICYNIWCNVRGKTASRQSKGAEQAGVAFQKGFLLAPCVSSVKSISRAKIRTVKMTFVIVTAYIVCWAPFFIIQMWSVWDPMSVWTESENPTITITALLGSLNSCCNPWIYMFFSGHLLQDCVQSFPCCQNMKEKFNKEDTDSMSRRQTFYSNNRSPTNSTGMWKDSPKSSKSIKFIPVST

Vasopressin V1b receptor = molecular target: T1, Vasopressin V1b receptor (Homo sapiens, UniProt P47901); experiment: Agonist activity at recombinant human vasopressin V1b receptor expressed in Flp-In-293 cells by luciferase reporter gene assay; type: functional, cell-based; conditions: read-out: EC50
T1 sequence (P47901 whole entry): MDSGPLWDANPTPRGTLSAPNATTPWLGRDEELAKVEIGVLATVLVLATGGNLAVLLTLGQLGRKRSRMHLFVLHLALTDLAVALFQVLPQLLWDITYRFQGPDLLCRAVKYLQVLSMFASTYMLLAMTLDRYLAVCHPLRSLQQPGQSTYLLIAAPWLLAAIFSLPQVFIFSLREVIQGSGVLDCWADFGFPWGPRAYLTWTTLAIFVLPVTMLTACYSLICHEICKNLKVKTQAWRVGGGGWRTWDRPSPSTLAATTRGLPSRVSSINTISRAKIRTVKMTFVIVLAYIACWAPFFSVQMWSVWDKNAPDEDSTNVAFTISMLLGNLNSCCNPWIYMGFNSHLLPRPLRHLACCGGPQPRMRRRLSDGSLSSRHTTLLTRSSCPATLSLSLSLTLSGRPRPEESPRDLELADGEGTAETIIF
How it was run: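 Reporter gene assays in HEK293 cells transiently cotransfected with V1a (human or rat) or human V2 receptor vector plus NFAT-luciferase (V1a) or CRE-luciferase (V2) reporter; V1b in Flp-In-293 stably expressing receptor, OT in CHO-K1 stably expressing receptor, both transiently transfected with NFAT-luciferase. Two days post-transfection, peptides added for 5 h at 37 °C, lysis with luciferin, luminescence read.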

Vasopressin V2 receptor [2] = molecular target: T2, Vasopressin V2 receptor (Homo sapiens, UniProt P30518); experiment: Agonist activity at recombinant human vasopressin V2 receptor expressed in HEK293 cells by luciferase reporter gene assay; type: functional, cell-based; conditions: read-out: EC50
T2 sequence (P30518 whole entry): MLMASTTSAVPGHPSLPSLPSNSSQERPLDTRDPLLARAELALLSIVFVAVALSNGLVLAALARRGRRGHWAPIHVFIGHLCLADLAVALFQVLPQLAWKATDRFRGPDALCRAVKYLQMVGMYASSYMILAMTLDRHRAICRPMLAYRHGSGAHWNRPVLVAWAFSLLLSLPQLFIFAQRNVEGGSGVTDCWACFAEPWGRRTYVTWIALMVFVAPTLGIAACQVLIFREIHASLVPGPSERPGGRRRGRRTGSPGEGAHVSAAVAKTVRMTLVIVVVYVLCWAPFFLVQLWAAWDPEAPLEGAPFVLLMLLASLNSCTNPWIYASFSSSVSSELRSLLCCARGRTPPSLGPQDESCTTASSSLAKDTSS

Vasopressin V1a receptor [3] = molecular target: Vasopressin V1a receptor (Rattus norvegicus, UniProt P30560); experiment: Agonist activity at recombinant rat vasopressin V1a receptor expressed in HEK293 cells by luciferase reporter gene assay; type: functional, cell-based
Chain of Vasopressin V1a receptor (Rattus norvegicus, UniProt P30560) (P30560 whole entry): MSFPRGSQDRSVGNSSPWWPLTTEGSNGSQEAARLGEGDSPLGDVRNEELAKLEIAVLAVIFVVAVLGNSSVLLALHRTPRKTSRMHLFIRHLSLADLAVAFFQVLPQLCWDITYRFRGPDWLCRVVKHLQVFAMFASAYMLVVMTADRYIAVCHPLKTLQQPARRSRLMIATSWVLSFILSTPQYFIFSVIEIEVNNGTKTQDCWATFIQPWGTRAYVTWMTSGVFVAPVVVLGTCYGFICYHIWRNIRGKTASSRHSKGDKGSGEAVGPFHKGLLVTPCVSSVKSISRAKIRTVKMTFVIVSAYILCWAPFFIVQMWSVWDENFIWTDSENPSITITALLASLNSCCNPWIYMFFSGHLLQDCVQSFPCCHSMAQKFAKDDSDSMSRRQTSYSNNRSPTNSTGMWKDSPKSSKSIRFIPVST

[4] = molecular target: Vasopressin V1a/V2 (Homo sapiens) (UniProt P30518+P37288); experiment: Selectivity ratio of EC50 for human vasopressin V2 receptor to EC50 for human vasopressin V1a receptor
Chain of Vasopressin V1a/V2 (Homo sapiens) (P30518 whole entry, looked up): as the sequence (P30518 whole entry) above
Chain of Vasopressin V1a/V2 (Homo sapiens) (P37288 whole entry, looked up): as the sequence (P37288 whole entry) above

Oxytocin receptor = molecular target: T3, Oxytocin receptor (Homo sapiens, UniProt P30559); experiment: Agonist activity at human OT receptor expressed in CHO-K1 cells by luciferase reporter gene assay; type: functional, cell-based
T3 sequence (P30559 whole entry): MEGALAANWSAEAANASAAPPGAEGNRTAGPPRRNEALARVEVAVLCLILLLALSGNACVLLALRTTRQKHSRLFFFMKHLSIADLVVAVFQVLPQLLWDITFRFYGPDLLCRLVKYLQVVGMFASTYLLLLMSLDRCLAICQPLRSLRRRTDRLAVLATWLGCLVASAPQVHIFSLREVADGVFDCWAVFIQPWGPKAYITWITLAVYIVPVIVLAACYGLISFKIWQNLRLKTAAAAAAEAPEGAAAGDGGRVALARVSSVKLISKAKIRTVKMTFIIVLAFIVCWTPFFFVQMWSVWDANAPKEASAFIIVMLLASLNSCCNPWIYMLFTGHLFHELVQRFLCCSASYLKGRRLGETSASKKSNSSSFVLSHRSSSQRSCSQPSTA

Homo sapiens [5] = species on record: Homo sapiens; experiment: Selectivity ratio of EC50 for human vasopressin V1b receptor to EC50 for human vasopressin V1a receptor
Homo sapiens [6] = species on record: Homo sapiens; experiment: Selectivity ratio of EC50 for human oxytocin receptor to EC50 for human vasopressin V1a receptor
Vasopressin V2 receptor [7] = molecular target: T2, Vasopressin V2 receptor; experiment: Partial agonist activity at recombinant human vasopressin V2 receptor expressed in HEK293 cells by luciferase reporter gene assay; type: functional, cell-based
How it was run: (§1)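 Same luciferase reporter systems (OT in stable CHO-K1, V1b in stable Flp-In-293, each with transient NFAT-luciferase; V1a in HEK293 with NFAT-luciferase, V2 in HEK293 with CRE-luciferase). Peptides added for 5 h at 37 °C two days post-transfection, luminescence read. Partial agonism means efficacy <70%.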

[8] = molecular target: T4, Oxytocin receptor (Homo sapiens) (UniProt P30559); experiment: Partial agonist activity at human OT receptor expressed in CHO-K1 cells by luciferase reporter gene assay; type: functional, cell-based; how it was run: as §1
T4 sequence (whole entry): T3 sequence (P30559 whole entry)

| EC50 (Vasopressin V1a receptor [1]) | EC50 (Vasopressin V1b receptor) | EC50 (Vasopressin V2 receptor [2]) | Ratio EC50 [4] | EC50 (Oxytocin receptor; cho-k1, read-out: EC50) | EC50 (Oxytocin receptor; read-out: pEC50 (converted)) | Ratio EC50 (Homo sapiens [5]) | Ratio EC50 (Homo sapiens [6]) | Efficacy (Vasopressin V2 receptor [7]) | SMILES | EC50 (Vasopressin V1a receptor [3]; read-out: EC50) | EC50 (Vasopressin V1a receptor [3]; read-out: pEC50 (converted)) | EC50 (Oxytocin receptor; read-out: EC50) | Efficacy [8] |
| --- | --- | --- | --- | --- | --- | --- | --- | --- | --- | --- | --- | --- | --- |
| 3.9 nM | 8.7 nM | 5300 nM | 1300 | > 10000 nM | > 10000 nM | 2.2 | > 2500 | < 70% | CC[C@H](C)[C@@H]1NC(=O)[C@H](Cc2ccccc2)NC(=O)[C@@H](N)CSSC[C@@H](C(=O)N2CCC[C@H]2C(=O)N[C@@H](CCN)C(=O)NCC(N)=O)NC(=O)[C@H](CC(N)=O)NC(=O)[C@H](CC(=O)NC)NC1=O (H-CFID(NHMe)NCP[Dab]G-NH2; disulfide 1-6) |  |  |  |  |
| 39 nM | 97 nM | 2600 nM | 66 | > 10000 nM | > 10000 nM | 2.4 | > 250 | < 70% | CCNC(=O)CC[C@@H]1NC(=O)[C@H]([C@@H](C)CC)NC(=O)[C@H](Cc2ccccc2)NC(=O)[C@@H](N)CSSC[C@@H](C(=O)N2CCC[C@H]2C(=O)N[C@@H](CCCN)C(=O)NCC(N)=O)NC(=O)[C@H](CC(N)=O)NC1=O (H-CFIE(NHEt)NCP[Orn]G-NH2; disulfide 1-6) |  |  |  |  |
| 21 nM | 150 nM | 3000 nM | 140 | > 10000 nM | > 10000 nM | 7.1 | > 470 | < 70% | CC[C@H](C)[C@@H]1NC(=O)[C@H](Cc2ccccc2)NC(=O)[C@@H](N)CSSC[C@@H](C(=O)N2CCC[C@H]2C(=O)N[C@@H](CCCN)C(=O)NCC(N)=O)NC(=O)[C@H](CC(N)=O)NC(=O)[C@H](CCC(=O)NCC(C)C)NC1=O (H-CFIE(NHiBu)NCP[Orn]G-NH2; disulfide 1-6) |  |  |  |  |

More lines, now with the values behind:

| SMILES | EC50 (Vasopressin V1a receptor [1]) | EC50 (Vasopressin V1b receptor) | EC50 (Vasopressin V2 receptor [2]) | Ratio EC50 [4] | EC50 (Oxytocin receptor; cho-k1, read-out: EC50) | EC50 (Oxytocin receptor; read-out: pEC50 (converted)) | Ratio EC50 (Homo sapiens [5]) | Ratio EC50 (Homo sapiens [6]) | Efficacy (Vasopressin V2 receptor [7]) | EC50 (Vasopressin V1a receptor [3]; read-out: EC50) | EC50 (Vasopressin V1a receptor [3]; read-out: pEC50 (converted)) | EC50 (Oxytocin receptor; read-out: EC50) | Efficacy [8] |
| --- | --- | --- | --- | --- | --- | --- | --- | --- | --- | --- | --- | --- | --- |
| N=C(N)NCCC[C@H](NC(=O)[C@@H]1CCCN1C(=O)[C@@H]1CSSC[C@H](N)C(=O)N[C@@H](Cc2ccccc2)C(=O)N[C@@H](Cc2ccccc2)C(=O)N[C@@H](CCC(N)=O)C(=O)N[C@@H](CC(N)=O)C(=O)N1)C(=O)NCC(N)=O (H-CFFQNCPRG-NH2; disulfide 1-6) | 0.15 nM | 16 nM | 1.4 nM |  |  |  |  |  |  | 0.07 nM | 0.0794 nM |  |  |
| CC[C@H](C)[C@@H]1NC(=O)[C@H](Cc2ccccc2)NC(=O)[C@@H](N)CSSC[C@@H](C(=O)N2CCC[C@H]2C(=O)N[C@@H](CCCNC(C)C)C(=O)NCC(N)=O)NC(=O)[C@H](CC(N)=O)NC(=O)[C@H](CC(N)=O)NC1=O (H-CFINNCP[Orn(iPr)]G-NH2; disulfide 1-6) | 1.4 nM | 250 nM | 3700 nM | 2600 |  |  | 170 | 78 | < 70% |  |  | 110 nM | < 70% |
| CC[C@H](C)[C@@H]1NC(=O)[C@H](Cc2ccccc2)NC(=O)[C@@H](N)CSSC[C@@H](C(=O)N2CCC[C@H]2C(=O)N[C@@H](CCN)C(=O)NCC(N)=O)NC(=O)[C@H](CC(N)=O)NC(=O)[C@H](CCC(N)=O)NC1=O (H-CFIQNCP[Dab]G-NH2; disulfide 1-6) |  | 26 nM | 73 nM | 140 |  |  | 52 | 18 |  |  |  | 9.1 nM | < 70% |
| CC[C@H](C)[C@@H]1NC(=O)[C@H](Cc2ccccc2)NC(=O)[C@@H](N)CSSC[C@@H](C(=O)N2CCC[C@H]2C(=O)N[C@@H](CCCN)C(=O)NCC(N)=O)NC(=O)[C@H](CC(N)=O)NC(=O)[C@H](CCC(N)=O)NC1=O (H-CFIQNCP[Orn]G-NH2; disulfide 1-6) |  | 25 nM | 155 nM |  | > 10000 nM | > 10000 nM |  |  |  | 0.12 nM |  |  |  |
